{
  "source": "ChEMBL document CHEMBL5724801",
  "about": "“EUbOPEN Chemogenomics Library - Multiplex” (2024)",
  "key": {"[1]": {"test_system": "HEK-293T", "experiment": "Multiplex assay against HEK293T", "assay_type": "toxicity, cell-based", "details": "human", "in_short": "(§1)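 Tubulin, mitochondrial-mass and membrane-permeability phenotypes are per cents of healthy-nucleus cells. Cells were gated by CellPathfinder machine learning into Hoechst high-intensity objects or normal cells, normal cells into healthy, pyknosed or fragmented nuclei, and pyknosed cells into mitotic or apoptotic. Before that, live cells stained at seeding with Hoechst33342, BioTracker Green Microtubule Cytoskeleton Dye, MitoTracker Red and Annexin V Alexa Fluor 680 were imaged on a CQ1 microscope at 37°C and 5% CO2 after compound addition.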"}, "[2]": {"test_system": "Fibroblast", "experiment": "Multiplex assay against human fibroblast", "assay_type": "toxicity, cell-based", "in_short": "as §1"}, "[3]": {"details": "24 h, 10 µM, compound concentration 10 uM"}, "[4]": {"details": "48 h, 1 µM, compound concentration 1 uM"}, "[5]": {"details": "48 h, 10 µM, compound concentration 10 uM"}, "[6]": {"details": "12 h, 1 µM, compound concentration 1 uM"}, "[7]": {"details": "12 h, 10 µM, compound concentration 10 uM"}, "[8]": {"details": "24 h, 1 µM, compound concentration 1 uM"}},
  "note": "Several values for one entry are separate records, joined by “and”; a condition that tells them apart may be missing. Equal values may be shown once.",
  "data": [
    {"smiles": "CN(C)CCCn1cc(C2=C(c3c[nH]c4ccccc34)C(=O)NC2=O)c2ccccc21", "note": "[GF-109203]", "values": [
      {"measurement": "Population Fragmented Nuclei (%)", "setting": "[1]; [3]", "value": "2.62% and 2.48%"},
      {"measurement": "Population Hoechst High Intensity Objects (%)", "setting": "[1]; [3]", "value": 0, "unit": "%"},
      {"measurement": "Population Membrane Permeable-Phenotype (%)", "setting": "[1]; [3]", "value": 0, "unit": "%"},
      {"measurement": "Population Mitochondria Different-Phenotype (%)", "setting": "[1]; [3]", "value": "40.74% and 16.67%"},
      {"measurement": "Population Mitotic Cells (%)", "setting": "[1]; [3]", "value": "72.83% and 75.54%"},
      {"measurement": "Population Normal (%)", "setting": "[1]; [3]", "value": 100, "unit": "%"},
      {"measurement": "Population Pyknosed Nuclei (%)", "setting": "[1]; [3]", "value": "50.29% and 86.34%"},
      {"measurement": "Population Tubulin-Different-Phenotype (%)", "setting": "[1]; [3]", "value": "84.57% and 50%"},
      {"measurement": "Total Cell Count", "setting": "[1]; [3]", "value": "344 and 161"},
      {"measurement": "Population Apoptotic (%)", "setting": "[1]; [4]", "value": "10.45% and 22.58%"},
      {"measurement": "Population Fragmented Nuclei (%)", "setting": "[1]; [4]", "value": "0.57% and 1.08%"},
      {"measurement": "Population Healthy Nuclei (%)", "setting": "[1]; [4]", "value": "84.04% and 48.92%"},
      {"measurement": "Population Hoechst High Intensity Objects (%)", "setting": "[1]; [4]", "value": 0, "unit": "%"},
      {"measurement": "Population Membrane Permeable-Phenotype (%)", "setting": "[1]; [4]", "value": "3.01% and 1.1%"},
      {"measurement": "Population Mitochondria Different-Phenotype (%)", "setting": "[1]; [4]", "value": "32.1% and 38.46%"},
      {"measurement": "Population Mitotic Cells (%)", "setting": "[1]; [4]", "value": "89.55% and 77.42%"},
      {"measurement": "Population Normal (%)", "setting": "[1]; [4]", "value": 100, "unit": "%"},
      {"measurement": "Population Apoptotic (%)", "setting": "[1]; [5]", "value": "45.68% and 29.41%"},
      {"measurement": "Population Fragmented Nuclei (%)", "setting": "[1]; [5]", "value": "1.92% and 2.34%"},
      {"measurement": "Population Healthy Nuclei (%)", "setting": "[1]; [5]", "value": "46.15% and 18.13%"},
      {"measurement": "Population Hoechst High Intensity Objects (%)", "setting": "[1]; [5]", "value": "0% and 0.58%"},
      {"measurement": "Population Membrane Permeable-Phenotype (%)", "setting": "[1]; [5]", "value": "1.39% and 9.68%"},
      {"measurement": "Population Mitochondria Different-Phenotype (%)", "setting": "[1]; [5]", "value": "87.5% and 58.06%"},
      {"measurement": "Population Mitotic Cells (%)", "setting": "[1]; [5]", "value": "54.32% and 70.59%"},
      {"measurement": "Population Normal (%)", "setting": "[1]; [5]", "value": "100% and 99.42%"},
      {"measurement": "Population Pyknosed Nuclei (%)", "setting": "[1]; [5]", "value": "51.92% and 79.53%"},
      {"measurement": "Total Cell Count", "setting": "[1]; [5]", "value": "312 and 172"},
      {"measurement": "Population Apoptotic (%)", "setting": "[2]; [6]", "value": "9.09% and 22.5%"},
      {"measurement": "Population Healthy Nuclei (%)", "setting": "[2]; [6]", "value": "57.53% and 77.2%"},
      {"measurement": "Population Hoechst High Intensity Objects (%)", "setting": "[2]; [6]", "value": 0, "unit": "%"},
      {"measurement": "Population Membrane Permeable-Phenotype (%)", "setting": "[2]; [6]", "value": "4.67% and 8.05%"},
      {"measurement": "Population Mitochondria Different-Phenotype (%)", "setting": "[2]; [6]", "value": "13.08% and 28.19%"},
      {"measurement": "Population Mitotic Cells (%)", "setting": "[2]; [6]", "value": "90.91% and 77.5%"},
      {"measurement": "Population Normal (%)", "setting": "[2]; [6]", "value": 100, "unit": "%"},
      {"measurement": "Population Pyknosed Nuclei (%)", "setting": "[2]; [6]", "value": "29.57% and 20.73%"},
      {"measurement": "Population Tubulin-Different-Phenotype (%)", "setting": "[2]; [6]", "value": "29.91% and 44.3%"},
      {"measurement": "Total Cell Count", "setting": "[2]; [6]", "value": "186 and 193"},
      {"measurement": "Population Apoptotic (%)", "setting": "[2]; [7]", "value": "5.95% and 14.93%"},
      {"measurement": "Population Fragmented Nuclei (%)", "setting": "[2]; [7]", "value": "4.14% and 6.85%"},
      {"measurement": "Population Healthy Nuclei (%)", "setting": "[2]; [7]", "value": "46.15% and 47.26%"},
      {"measurement": "Population Hoechst High Intensity Objects (%)", "setting": "[2]; [7]", "value": 0, "unit": "%"},
      {"measurement": "Population Membrane Permeable-Phenotype (%)", "setting": "[2]; [7]", "value": "14.1% and 14.49%"},
      {"measurement": "Population Mitochondria Different-Phenotype (%)", "setting": "[2]; [7]", "value": "57.69% and 36.23%"},
      {"measurement": "Population Mitotic Cells (%)", "setting": "[2]; [7]", "value": "94.05% and 85.07%"},
      {"measurement": "Population Normal (%)", "setting": "[2]; [7]", "value": 100, "unit": "%"},
      {"measurement": "Population Pyknosed Nuclei (%)", "setting": "[2]; [7]", "value": "49.7% and 45.89%"},
      {"measurement": "Population Tubulin-Different-Phenotype (%)", "setting": "[2]; [7]", "value": "84.62% and 86.96%"},
      {"measurement": "Total Cell Count", "setting": "[2]; [7]", "value": "169 and 146"},
      {"measurement": "Population Fragmented Nuclei (%)", "setting": "[2]; [8]", "value": "6.12% and 5.42%"},
      {"measurement": "Population Healthy Nuclei (%)", "setting": "[2]; [8]", "value": "63.78% and 77.34%"},
      {"measurement": "Population Hoechst High Intensity Objects (%)", "setting": "[2]; [8]", "value": 0, "unit": "%"},
      {"measurement": "Population Membrane Permeable-Phenotype (%)", "setting": "[2]; [8]", "value": "11.2% and 2.55%"},
      {"measurement": "Population Mitochondria Different-Phenotype (%)", "setting": "[2]; [8]", "value": "10.4% and 22.93%"},
      {"measurement": "Population Mitotic Cells (%)", "setting": "[2]; [8]", "value": "98.31% and 85.71%"},
      {"measurement": "Population Normal (%)", "setting": "[2]; [8]", "value": 100, "unit": "%"},
      {"measurement": "Population Pyknosed Nuclei (%)", "setting": "[2]; [8]", "value": "30.1% and 17.24%"},
      {"measurement": "Population Tubulin-Different-Phenotype (%)", "setting": "[2]; [8]", "value": "35.2% and 51.59%"},
      {"measurement": "Total Cell Count", "setting": "[2]; [8]", "value": "196 and 203"},
      {"measurement": "Population Fragmented Nuclei (%)", "setting": "[2]; [3]", "value": "6.7% and 5.38%"},
      {"measurement": "Population Healthy Nuclei (%)", "setting": "[2]; [3]", "value": "54.19% and 38.46%"},
      {"measurement": "Population Hoechst High Intensity Objects (%)", "setting": "[2]; [3]", "value": 0, "unit": "%"},
      {"measurement": "Population Membrane Permeable-Phenotype (%)", "setting": "[2]; [3]", "value": "11.34% and 10%"},
      {"measurement": "Population Mitochondria Different-Phenotype (%)", "setting": "[2]; [3]", "value": "50.52% and 40%"},
      {"measurement": "Population Mitotic Cells (%)", "setting": "[2]; [3]", "value": "95.71% and 80.82%"},
      {"measurement": "Population Normal (%)", "setting": "[2]; [3]", "value": 100, "unit": "%"},
      {"measurement": "Population Pyknosed Nuclei (%)", "setting": "[2]; [3]", "value": "39.11% and 56.15%"},
      {"measurement": "Population Tubulin-Different-Phenotype (%)", "setting": "[2]; [3]", "value": "94.85% and 94%"},
      {"measurement": "Total Cell Count", "setting": "[2]; [3]", "value": "179 and 130"},
      {"measurement": "Population Fragmented Nuclei (%)", "setting": "[2]; [4]", "value": "9.05% and 3.52%"},
      {"measurement": "Population Healthy Nuclei (%)", "setting": "[2]; [4]", "value": "77.62% and 88.94%"},
      {"measurement": "Population Hoechst High Intensity Objects (%)", "setting": "[2]; [4]", "value": 0, "unit": "%"},
      {"measurement": "Population Membrane Permeable-Phenotype (%)", "setting": "[2]; [4]", "value": "3.07% and 7.91%"},
      {"measurement": "Population Mitochondria Different-Phenotype (%)", "setting": "[2]; [4]", "value": "12.27% and 18.64%"},
      {"measurement": "Population Mitotic Cells (%)", "setting": "[2]; [4]", "value": "92.86% and 66.67%"},
      {"measurement": "Population Normal (%)", "setting": "[2]; [4]", "value": 100, "unit": "%"},
      {"measurement": "Population Pyknosed Nuclei (%)", "setting": "[2]; [4]", "value": "13.33% and 7.54%"},
      {"measurement": "Population Tubulin-Different-Phenotype (%)", "setting": "[2]; [4]", "value": "25.15% and 48.02%"},
      {"measurement": "Total Cell Count", "setting": "[2]; [4]", "value": "210 and 199"},
      {"measurement": "Population Apoptotic (%)", "setting": "[2]; [5]", "value": "20.9% and 48.15%"},
      {"measurement": "Population Fragmented Nuclei (%)", "setting": "[2]; [5]", "value": "6.19% and 13.29%"},
      {"measurement": "Population Healthy Nuclei (%)", "setting": "[2]; [5]", "value": "59.28% and 30.07%"},
      {"measurement": "Population Hoechst High Intensity Objects (%)", "setting": "[2]; [5]", "value": 0, "unit": "%"},
      {"measurement": "Population Mitochondria Different-Phenotype (%)", "setting": "[2]; [5]", "value": "56.52% and 46.51%"},
      {"measurement": "Population Mitotic Cells (%)", "setting": "[2]; [5]", "value": "79.1% and 51.85%"},
      {"measurement": "Population Normal (%)", "setting": "[2]; [5]", "value": 100, "unit": "%"},
      {"measurement": "Population Pyknosed Nuclei (%)", "setting": "[2]; [5]", "value": "34.54% and 56.64%"},
      {"measurement": "Population Tubulin-Different-Phenotype (%)", "setting": "[2]; [5]", "value": "93.04% and 86.05%"},
      {"measurement": "Total Cell Count", "setting": "[2]; [5]", "value": "194 and 143"}
    ]}
  ]
}
